Activity calls are given as the source filed them. No cut-off for these calls is given here.
How the values were obtained:
[1] = target: T1, Tyrosine-protein kinase TXK (Homo sapiens, UniProt P42681); assay: Inhibition of recombinant TXK (unknown origin) preincubated for 1 hr in presence of ATP by Z-Lyte assay
T1 sequence (P42681 whole entry): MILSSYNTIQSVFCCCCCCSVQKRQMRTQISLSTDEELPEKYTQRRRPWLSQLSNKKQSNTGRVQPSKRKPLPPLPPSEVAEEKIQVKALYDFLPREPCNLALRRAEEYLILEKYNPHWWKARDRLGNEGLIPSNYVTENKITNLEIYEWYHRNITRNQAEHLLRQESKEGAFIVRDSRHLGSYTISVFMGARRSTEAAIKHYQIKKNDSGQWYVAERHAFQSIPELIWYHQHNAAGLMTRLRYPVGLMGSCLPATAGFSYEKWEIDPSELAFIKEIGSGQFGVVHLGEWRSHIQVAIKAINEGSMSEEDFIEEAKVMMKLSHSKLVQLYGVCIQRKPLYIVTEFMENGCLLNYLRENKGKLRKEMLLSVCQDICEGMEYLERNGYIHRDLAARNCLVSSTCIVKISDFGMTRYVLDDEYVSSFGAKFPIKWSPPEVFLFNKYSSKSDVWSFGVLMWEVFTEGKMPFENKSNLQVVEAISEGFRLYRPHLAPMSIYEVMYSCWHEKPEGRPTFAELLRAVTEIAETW

[2] = Terminal elimination half life in human at 100 mg, po BID administered for 8 days by LC-MS/MS analysis; format: ADME, organism-based; conditions: in vivo, time 8 day, read-out: LambdaZ (converted)
[3] = AUC(0 to 12 hrs) in human at 250 mg, po administered for 8 days by LC-MS/MS analysis; format: ADME, organism-based; conditions: in vivo, time 8 day
Summary of the method: (§1)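 Steady-state plasma sampling on cycle 1 day 8 in patients, predose and 0.25, 0.5, 0.75, 1, 2, 4 and 6 h post-dose, into lithium heparin. Plasma was stored at -80°C. Drug was quantified by validated LC-MS/MS against a stable labeled internal standard, using only values at or above LLOQ and nominal sampling times.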

[4] = Tmax in human at 250 mg, po administered for 8 days by LC-MS/MS analysis; format: ADME, organism-based; conditions: in vivo, time 8 day
Summary of the method: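 Patient plasma sampled on cycle 1 day 8 at predose and 0.25, 0.5, 0.75, 1, 2, 4 and 6 h post-dose, in lithium heparin. […] Tmax read directly from each individual's data; summarized descriptively.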

[5] = Apparent oral clearance in human at 100 mg, po administered for 8 days by LC-MS/MS analysis; format: ADME, organism-based; conditions: in vivo, time 8 day; summary of the method: as §1
[6] = target: Tyrosine-protein kinase HCK (Homo sapiens, UniProt P08631); assay: Inhibition of recombinant HCK (unknown origin) preincubated for 1 hr in presence of ATP by Z-Lyte assay
Sequence of Tyrosine-protein kinase HCK (P08631 whole entry): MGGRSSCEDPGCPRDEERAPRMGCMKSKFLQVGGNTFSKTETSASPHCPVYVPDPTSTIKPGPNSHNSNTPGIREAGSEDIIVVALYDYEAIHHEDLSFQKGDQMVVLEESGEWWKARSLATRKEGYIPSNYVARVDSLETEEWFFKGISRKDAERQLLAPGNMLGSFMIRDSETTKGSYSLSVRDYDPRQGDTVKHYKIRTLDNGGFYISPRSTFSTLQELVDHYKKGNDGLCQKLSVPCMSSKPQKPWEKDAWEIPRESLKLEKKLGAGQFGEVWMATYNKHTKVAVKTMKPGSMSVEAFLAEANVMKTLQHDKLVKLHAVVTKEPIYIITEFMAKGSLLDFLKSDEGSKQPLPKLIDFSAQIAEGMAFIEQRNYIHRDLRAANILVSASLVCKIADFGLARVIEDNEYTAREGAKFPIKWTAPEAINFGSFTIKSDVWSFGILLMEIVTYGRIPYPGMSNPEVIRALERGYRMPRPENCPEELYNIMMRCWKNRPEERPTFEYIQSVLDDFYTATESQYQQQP
Summary of the method: (§2)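 Recombinant kinase activity was measured by Z'-LYTE with ATP at each enzyme's Km. Inhibitor came from a 10 mM DMSO stock and was tested at 10 concentrations. Compound was preincubated with kinase for 1 h before ATP addition started the reaction, for about 2 h total compound-kinase exposure. IC50 is from 2–3 independent experiments.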

[7] = Apparent oral clearance in human at 175 mg, po administered for 8 days by LC-MS/MS analysis; format: ADME, organism-based; conditions: in vivo, time 8 day; summary of the method: as §1
[8] = target: Tyrosine-protein kinase Lck (Homo sapiens, UniProt P06239); assay: Inhibition of recombinant LCK (unknown origin) preincubated for 1 hr […] by Z-Lyte assay; summary of the method: as §2
Sequence of Tyrosine-protein kinase Lck (P06239 whole entry): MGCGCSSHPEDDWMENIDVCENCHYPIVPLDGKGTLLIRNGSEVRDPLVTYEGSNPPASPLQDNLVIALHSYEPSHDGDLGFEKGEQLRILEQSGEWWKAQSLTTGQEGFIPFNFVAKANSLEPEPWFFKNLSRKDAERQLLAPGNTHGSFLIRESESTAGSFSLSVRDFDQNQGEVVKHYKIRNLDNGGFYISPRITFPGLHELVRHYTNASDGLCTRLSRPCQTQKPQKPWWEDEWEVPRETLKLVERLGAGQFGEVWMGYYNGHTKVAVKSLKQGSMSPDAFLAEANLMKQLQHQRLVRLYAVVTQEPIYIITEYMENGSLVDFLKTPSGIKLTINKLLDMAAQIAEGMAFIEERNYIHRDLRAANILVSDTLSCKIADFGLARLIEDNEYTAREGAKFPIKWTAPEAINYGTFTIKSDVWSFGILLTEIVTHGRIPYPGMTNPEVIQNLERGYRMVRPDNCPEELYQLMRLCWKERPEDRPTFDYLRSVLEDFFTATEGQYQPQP

[9] = Half life in human at 175 mg, po administered for 8 days by LC-MS/MS analysis; format: ADME, organism-based; conditions: in vivo, time 8 day; summary of the method: as §1
[10] = AUC(0 to infinity) in human at 100 mg, po administered for 8 days by LC-MS/MS analysis; format: ADME, organism-based; conditions: in vivo, time 8 day; summary of the method: as §1
[11] = AUC(0 to 24 hrs) in human at 100 mg, po BID administered for 8 days by LC-MS/MS analysis; format: ADME, organism-based; conditions: in vivo, time 8 day; summary of the method: as §1
[12] = Apparent volume of distribution during terminal phase in human at 250 mg, po administered for 8 days by LC-MS/MS analysis; format: ADME, organism-based; conditions: in vivo, time 8 day, read-out: Vz/F; summary of the method: as §1
[13] = Cmax in human at 250 mg, po administered for 8 days by LC-MS/MS analysis; format: ADME, organism-based; conditions: in vivo, time 8 day; summary of the method: as §1
[14] = Cmax in human at 100 mg, po administered for 8 days by LC-MS/MS analysis; format: ADME, organism-based; conditions: in vivo, time 8 day; summary of the method: as §1
[15] = Apparent volume of distribution during terminal phase in human at 100 mg, po BID administered for 8 days by LC-MS/MS analysis; format: ADME, organism-based; conditions: in vivo, time 8 day, read-out: Vz/F; summary of the method: as §1
[16] = target: Proto-oncogene tyrosine-protein kinase Src (Homo sapiens, UniProt P12931); assay: Inhibition of recombinant SRC (unknown origin) preincubated for 1 hr in presence of ATP by Z-Lyte assay
Sequence of Proto-oncogene tyrosine-protein kinase Src (P12931 2-536 limits assumed): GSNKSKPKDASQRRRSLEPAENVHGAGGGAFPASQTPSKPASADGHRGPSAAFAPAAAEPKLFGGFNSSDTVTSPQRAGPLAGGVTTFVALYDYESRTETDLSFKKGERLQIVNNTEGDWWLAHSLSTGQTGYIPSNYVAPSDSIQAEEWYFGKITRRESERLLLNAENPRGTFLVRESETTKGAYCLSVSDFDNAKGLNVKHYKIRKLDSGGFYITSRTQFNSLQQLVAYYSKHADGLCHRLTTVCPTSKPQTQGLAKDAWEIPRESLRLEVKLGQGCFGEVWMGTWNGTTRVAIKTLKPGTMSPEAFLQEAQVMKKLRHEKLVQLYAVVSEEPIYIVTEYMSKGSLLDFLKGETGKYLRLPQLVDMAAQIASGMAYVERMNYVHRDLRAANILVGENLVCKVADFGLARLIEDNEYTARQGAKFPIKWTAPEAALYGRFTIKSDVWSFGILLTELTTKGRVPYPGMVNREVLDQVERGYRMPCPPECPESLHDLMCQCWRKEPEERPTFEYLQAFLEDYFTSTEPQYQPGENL

[17] = Terminal elimination half life in human at 175 mg, po administered for 8 days by LC-MS/MS analysis; format: ADME, organism-based; conditions: in vivo, time 8 day, read-out: LambdaZ (converted)
[18] = target: Tyrosine-protein kinase BTK (Homo sapiens) (UniProt Q06187); conditions: Platelet, dose 25-1000 nM, time 30.0 min
Sequence of Tyrosine-protein kinase BTK (Homo sapiens) (Q06187 whole entry): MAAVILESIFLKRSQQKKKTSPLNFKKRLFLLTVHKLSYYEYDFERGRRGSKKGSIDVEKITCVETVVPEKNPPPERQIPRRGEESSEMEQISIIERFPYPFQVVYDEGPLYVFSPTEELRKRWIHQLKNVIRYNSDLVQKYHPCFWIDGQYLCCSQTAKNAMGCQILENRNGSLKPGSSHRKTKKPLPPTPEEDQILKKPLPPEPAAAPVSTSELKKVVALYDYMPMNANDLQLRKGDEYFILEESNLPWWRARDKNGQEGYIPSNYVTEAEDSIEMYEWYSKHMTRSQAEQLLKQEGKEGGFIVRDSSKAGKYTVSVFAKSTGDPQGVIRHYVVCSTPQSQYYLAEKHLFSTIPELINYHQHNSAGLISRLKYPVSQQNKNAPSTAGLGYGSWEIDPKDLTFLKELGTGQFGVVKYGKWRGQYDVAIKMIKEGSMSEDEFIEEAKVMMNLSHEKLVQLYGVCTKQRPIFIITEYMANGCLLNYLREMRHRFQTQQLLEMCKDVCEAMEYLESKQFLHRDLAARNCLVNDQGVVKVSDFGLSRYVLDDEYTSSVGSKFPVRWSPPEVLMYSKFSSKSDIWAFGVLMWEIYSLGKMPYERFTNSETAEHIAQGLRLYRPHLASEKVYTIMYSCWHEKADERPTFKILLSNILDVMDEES

[19] = Drug exposure in human administered for 6 hrs by LC-MS/MS analysis; format: ADME; conditions: po, dose 100-400 mg
[20] = AUC(0 to 24 hrs) in human at 100 mg, po administered for 8 days by LC-MS/MS analysis; format: ADME, organism-based; conditions: in vivo, time 8 day; summary of the method: as §1
[21] = AUC(0 to 6 hrs) in human at 175 mg, po administered for 8 days by LC-MS/MS analysis; format: ADME, organism-based; conditions: in vivo, time 8 day; summary of the method: as §1
[22] = target: Tyrosine-protein kinase Yes (Homo sapiens, UniProt P07947); assay: Inhibition of recombinant YES1 (unknown origin) […] by Z-Lyte assay
Sequence of Tyrosine-protein kinase Yes (P07947 whole entry): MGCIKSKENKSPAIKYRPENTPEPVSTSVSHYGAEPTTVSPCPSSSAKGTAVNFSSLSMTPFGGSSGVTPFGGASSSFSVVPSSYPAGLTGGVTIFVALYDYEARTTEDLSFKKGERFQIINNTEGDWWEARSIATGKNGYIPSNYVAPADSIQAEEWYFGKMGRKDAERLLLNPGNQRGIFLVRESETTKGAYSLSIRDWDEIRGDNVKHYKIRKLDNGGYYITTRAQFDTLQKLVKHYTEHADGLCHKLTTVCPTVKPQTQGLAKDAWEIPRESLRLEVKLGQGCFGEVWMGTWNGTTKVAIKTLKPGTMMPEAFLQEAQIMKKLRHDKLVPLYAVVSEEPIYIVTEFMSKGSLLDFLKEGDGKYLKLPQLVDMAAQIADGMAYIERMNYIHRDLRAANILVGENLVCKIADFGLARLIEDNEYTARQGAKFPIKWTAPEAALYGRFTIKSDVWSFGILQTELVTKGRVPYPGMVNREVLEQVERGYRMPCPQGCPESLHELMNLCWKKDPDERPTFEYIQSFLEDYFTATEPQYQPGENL
Summary of the method: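 Recombinant YES1 run in a Z'-LYTE assay. Compound preincubated with kinase for 1 h before ATP was added to start the reaction. IC50 derived from independent experiments run head-to-head with the comparator.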

[23] = Apparent volume of distribution during terminal phase in human at 100 mg, po administered for 8 days by LC-MS/MS analysis; format: ADME, organism-based; conditions: in vivo, time 8 day, read-out: Vz/F; summary of the method: as §1
[24] = AUC(0 to 6 hrs) in human at 100 mg, po administered for 8 days by LC-MS/MS analysis; format: ADME, organism-based; conditions: in vivo, time 8 day; summary of the method: as §1
[25] = Cmax in human at 400 mg, po administered for 8 days by LC-MS/MS analysis; format: ADME, organism-based; conditions: in vivo, time 8 day; summary of the method: as §1
[26] = AUC(0 to 12 hrs) in human at 100 mg, po administered for 8 days by LC-MS/MS analysis; format: ADME, organism-based; conditions: in vivo, time 8 day; summary of the method: as §1
[27] = Terminal elimination half life in human at 250 mg, po administered for 8 days by LC-MS/MS analysis; format: ADME, organism-based; conditions: in vivo, time 8 day, read-out: LambdaZ (converted)
[28] = Half life in human at 100 mg, po BID administered for 8 days by LC-MS/MS analysis; format: ADME, organism-based; conditions: in vivo, time 8 day; summary of the method: as §1
[29] = AUC(0 to 6 hrs) in human at 400 mg, po administered for 8 days by LC-MS/MS analysis; format: ADME, organism-based; conditions: in vivo, time 8 day; summary of the method: as §1
[30] = target: Tyrosine-protein kinase Lyn (Homo sapiens, UniProt P07948); assay: Inhibition of recombinant LYN (unknown origin) preincubated for 1 hr in presence of ATP by Z-Lyte assay; summary of the method: as §2
Sequence of Tyrosine-protein kinase Lyn (P07948 whole entry): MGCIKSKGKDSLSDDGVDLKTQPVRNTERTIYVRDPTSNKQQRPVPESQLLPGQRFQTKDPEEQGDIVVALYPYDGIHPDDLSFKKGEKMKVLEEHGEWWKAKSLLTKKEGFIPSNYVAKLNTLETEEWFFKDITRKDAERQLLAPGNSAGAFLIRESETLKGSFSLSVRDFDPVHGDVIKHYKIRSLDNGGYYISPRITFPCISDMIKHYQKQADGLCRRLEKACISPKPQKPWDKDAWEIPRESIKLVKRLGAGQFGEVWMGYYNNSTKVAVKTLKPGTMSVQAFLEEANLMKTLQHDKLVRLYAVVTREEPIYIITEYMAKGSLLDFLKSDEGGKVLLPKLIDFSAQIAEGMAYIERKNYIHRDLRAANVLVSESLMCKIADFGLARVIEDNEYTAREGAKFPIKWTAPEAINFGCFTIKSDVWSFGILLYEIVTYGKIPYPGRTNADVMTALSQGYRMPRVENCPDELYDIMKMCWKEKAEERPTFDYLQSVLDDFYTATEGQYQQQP

[31] = Half life in human at 400 mg, po administered for 8 days by LC-MS/MS analysis; format: ADME, organism-based; conditions: in vivo, time 8 day; summary of the method: as §1

For `CC#CC(=O)N1CCC[C@H]1c1nc(-c2ccc(C(=O)Nc3ccccn3)cc2)c2c(N)nccn12` [ACALABRUTINIB], the IC50 [1] was 368 nM, the k el at 192 h [2] was 0.000188 s⁻¹ and the AUC at 192 h [3] was 2310 ng·h/mL. The Tmax [4] was 1.1 h, the CL/F [5] was 3000 mL/min and the IC50 [6] was over 1000 nM. It also gave a CL/F [7] of 3550 mL/min, an IC50 [8] of over 1000 nM and a half-life [9] of 1.02 h. The AUC(0-inf) [10] was 603 ng·h/mL, the AUC at 192 h [11] was 1850 ng·h/mL and the Vd/F [12] was 179 L. For the same compound, the Cmax [13] was 1350 ng/mL, the Cmax [14] was 529 ng/mL and the Vd/F [15] was 361 L. The IC50 [16] was over 1000 nM, the k el at 192 h [17] was 0.000194 s⁻¹ and the inhibition [18] was “inactive”. For the same compound, the Drug uptake [19] was “Dose-Dependent Effect”, the AUC at 192 h [20] was 603 ng·h/mL and the AUC at 192 h [21] was 1140 ng·h/mL. It also gave an IC50 [22] of over 1000 nM, a Vd/F [23] of 308 L and an AUC at 192 h [24] of 584 ng·h/mL. It also gave a Cmax [25] of 902 ng/mL, an AUC at 192 h [26] of 602 ng·h/mL and a k el at 192 h [27] of 0.000206 s⁻¹. It also gave a half-life [28] of 1.13 h, an AUC at 192 h [29] of 1730 ng·h/mL and an IC50 [30] of over 1000 nM. It also gave a half-life [31] of 1.39 h.
